The results in this text go back to ChEMBL document CHEMBL1122156, “A comparison of the inhibitory action of 5-(substituted-benzyl)-2,4-diaminopyrimidines on dihydrofolate reductase from chicken liver with that from bovine liver” (J Med Chem, 1982).

The target of experiment [1] is T1, Dihydrofolate reductase (Gallus gallus) (UniProt P00378).
T1 sequence (whole entry): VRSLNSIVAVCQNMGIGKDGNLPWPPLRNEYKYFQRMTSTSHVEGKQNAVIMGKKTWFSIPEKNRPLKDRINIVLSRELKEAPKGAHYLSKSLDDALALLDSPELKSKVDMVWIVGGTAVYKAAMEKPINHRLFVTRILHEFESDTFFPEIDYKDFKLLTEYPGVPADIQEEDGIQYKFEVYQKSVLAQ

Experiment [2] concerns the target T1, Dihydrofolate reductase (Gallus gallus). The experiment in a line: Inhibitory activity against chicken Dihydrofolate reductase at pH 7.2. Summed up: (§1)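 DHFR from chicken liver and from bovine liver, each assayed at pH 7.2 by the group's earlier-reported inhibition procedure. Potency is expressed as an apparent inhibition constant, reported as log(1/Ki app).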

For experiment [3], the target named is T2, Dihydrofolate reductase (Bos taurus) (UniProt P00376).
T2 sequence (whole entry): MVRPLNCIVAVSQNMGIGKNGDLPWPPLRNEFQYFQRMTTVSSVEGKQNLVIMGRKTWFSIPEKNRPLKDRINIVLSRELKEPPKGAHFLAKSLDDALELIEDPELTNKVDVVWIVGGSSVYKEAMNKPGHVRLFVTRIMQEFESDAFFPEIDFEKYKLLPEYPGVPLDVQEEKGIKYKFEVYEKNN
Kind of experiment: Inhibitory activity against bovine liver Dihydrofolate reductase at pH 7.2. Summed up: as §1

The target in experiment [4] is T2, Dihydrofolate reductase (Bos taurus).

The structures appear in SMILES notation.

In experiment [1], `Nc1ncc(Cc2ccc(F)cc2)c(N)n1` had a Log 1/Ki app of 4.79.
The molecule `COc1ccc(Cc2cnc(N)nc2N)cc1C(F)(F)F` returned a Log 1/Ki app in experiment [1] of 4.99.
Same read-out and setting: under `Nc1ncc(Cc2ccc([N+](=O)[O-])cc2)c(N)n1` stands 4.37.
For `COCCOc1cccc(Cc2cnc(N)nc2N)c1`, the Log 1/Ki app was determined as 4.83 in experiment [2] and 5.58 in experiment [3].
Take `CN(C)c1ccc(Cc2cnc(N)nc2N)cc1`: in experiment [1], the Log 1/Ki app came to 4.01.
Molecule `COCCOc1c(OC)cc(Cc2cnc(N)nc2N)cc1OC` registered a Log 1/Ki app in experiment [1] of 3.64.
On the same count and under the same terms, under `CC(=O)Nc1ccc(Cc2cnc(N)nc2N)cc1` stands 4.26; under `CCCCOCc1cccc(Cc2cnc(N)nc2N)c1`, 5.17.
For `Nc1ncc(Cc2cccc(I)c2)c(N)n1`, the results for the Log 1/Ki app in experiment [1] and in experiment [4] were 4.79 and 6.15, respectively.
In experiment [3], `Nc1ncc(Cc2cc(O)cc(O)c2)c(N)n1` registered a Log 1/Ki app of 3.39.
As for `Cc1cccc(Cc2cnc(N)nc2N)c1`, in experiment [1], the Log 1/Ki app stood at 4.72.
On the same count and under the same terms, then `Nc1ncc(Cc2cccc(F)c2)c(N)n1`, with 4.7; and `Nc1ncc(Cc2ccccc2)c(N)n1`, with 4.71.
On to `COc1ccc(Cc2cnc(N)nc2N)cc1OC`, for which the Log 1/Ki app in experiment [1] turned out to be 4.46; in experiment [4], 5.66.
Taken in the same sequence, the figures for `Nc1ncc(Cc2ccc(OC(F)(F)F)cc2)c(N)n1` were 4.26 and 5.42.
The molecule `Nc1ncc(Cc2cccc(Cl)c2)c(N)n1` returned a Log 1/Ki app in experiment [1] of 5.01.
In the case of `CCCCCCCOc1ccc(Cc2cnc(N)nc2N)cc1`, the Log 1/Ki app in experiment [3] was 5.45.
